IC50, microsomal CLint and Ki data for nine compounds are collected here from ChEMBL document CHEMBL1933018 (Bioorg Med Chem Lett, 2012).

The target of one series is T1, Progesterone receptor (Homo sapiens, UniProt P06401).
T1 sequence (P06401 whole entry): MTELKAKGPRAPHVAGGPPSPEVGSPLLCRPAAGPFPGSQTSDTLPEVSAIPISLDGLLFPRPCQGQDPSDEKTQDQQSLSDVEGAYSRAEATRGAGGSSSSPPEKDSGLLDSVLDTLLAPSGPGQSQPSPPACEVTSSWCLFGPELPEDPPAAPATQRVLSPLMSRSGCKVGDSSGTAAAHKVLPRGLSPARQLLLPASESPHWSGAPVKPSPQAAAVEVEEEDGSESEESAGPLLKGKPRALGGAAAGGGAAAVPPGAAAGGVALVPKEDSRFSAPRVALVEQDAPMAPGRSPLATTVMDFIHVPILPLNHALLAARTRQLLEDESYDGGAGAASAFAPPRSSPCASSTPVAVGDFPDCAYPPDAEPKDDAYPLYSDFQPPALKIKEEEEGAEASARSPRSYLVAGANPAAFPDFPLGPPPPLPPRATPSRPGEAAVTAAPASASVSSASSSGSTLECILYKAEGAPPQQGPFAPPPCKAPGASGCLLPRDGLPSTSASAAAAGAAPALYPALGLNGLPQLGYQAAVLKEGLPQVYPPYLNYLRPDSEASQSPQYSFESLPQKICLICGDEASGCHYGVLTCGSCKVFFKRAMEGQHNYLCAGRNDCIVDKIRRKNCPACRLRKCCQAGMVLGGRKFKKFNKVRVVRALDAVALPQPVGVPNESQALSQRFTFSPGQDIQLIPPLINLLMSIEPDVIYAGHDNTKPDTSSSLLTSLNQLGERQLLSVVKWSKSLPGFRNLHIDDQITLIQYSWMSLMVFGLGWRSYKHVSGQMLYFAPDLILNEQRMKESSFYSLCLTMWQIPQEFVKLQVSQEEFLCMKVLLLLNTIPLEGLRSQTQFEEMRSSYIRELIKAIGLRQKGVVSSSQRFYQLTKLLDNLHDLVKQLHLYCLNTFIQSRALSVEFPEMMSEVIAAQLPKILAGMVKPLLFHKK
Kind of series: Antagonist activity at progesterone receptor. The series is classed as functional.

Series [1] in a line: Intrinsic clearance in liver microsomes. The following applies: read-out: CLH. It is filed as ADME, Microsome. (Liver microsomes are a subcellular fraction often used to study metabolism.)
Series [2] deals with T2, Corticotropin-releasing factor receptor 1 (Homo sapiens, UniProt P34998).
T2 sequence (P34998 whole entry): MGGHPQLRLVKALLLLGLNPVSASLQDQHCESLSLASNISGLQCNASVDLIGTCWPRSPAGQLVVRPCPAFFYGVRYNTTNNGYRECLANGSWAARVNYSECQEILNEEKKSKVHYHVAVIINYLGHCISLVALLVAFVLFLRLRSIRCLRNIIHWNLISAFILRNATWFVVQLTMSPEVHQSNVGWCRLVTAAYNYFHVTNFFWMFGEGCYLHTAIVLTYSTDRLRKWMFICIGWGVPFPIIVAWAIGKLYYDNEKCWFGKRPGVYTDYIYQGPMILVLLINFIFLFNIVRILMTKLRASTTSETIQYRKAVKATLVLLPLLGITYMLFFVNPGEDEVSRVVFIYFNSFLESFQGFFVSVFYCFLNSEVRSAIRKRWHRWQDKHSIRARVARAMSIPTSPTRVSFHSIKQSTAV
Kind of series: Antagonist activity at human recombinant CRF1 receptor expressed in CHO cells by cAMP assay. The series is classed as functional, cell-based. Summed up: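 CHO cells stably expressing recombinant human CRF-1 were grown in DMEM:F12 (1:1) with 10% FBS, 400 µg/ml Geneticin and 1% Glutamax at 37 °C, 5% CO2 to 70% confluence. 10,000 cells/well in PBS with 500 µM IBMX (final) were stimulated with hCRF (108 nM final) plus test compound. cAMP was read by HitHunter cAMP II kit. Compounds were tested repeatedly over a 0.5-log serial dilution series.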
On the technique in general: Changes in cAMP serve as a functional read-out for many G protein-coupled receptors.

The structures appear in SMILES notation.

As a reminder, the IC50 is the concentration that gives 50% inhibition. A low value points to inhibition by little substance. With `CC#C[C@]1(O)CC[C@H]2[C@@H]3CCC(=O)C(CCC(=O)O)=C3[C@@H](c3ccc(N(C)C=O)cc3)C[C@@]21C`, half-maximal inhibition against Progesterone receptor (IC50) required 430 nM.
With `CC#C[C@]1(O)CC[C@H]2[C@@H]3CCC4=CC(=O)CCC4=C3[C@@H](c3ccc(N(C)C=O)cc3)C[C@@]21C`, the microsomal CLint in series [1] was 81 µL/min/mg. Moreover, the IC50 on Progesterone receptor stood at 10 nM.
`CC#C[C@]1(O)CC[C@H]2[C@@H]3CCC4=CC(=O)CCC4=C3C(c3ccc(N(C)C)cc3)=C[C@@]21C` displayed an IC50 against Progesterone receptor of 307 nM. That is a sub-micromolar value.
As to `CC#C[C@]1(O)CC[C@H]2[C@@H]3CCC4=CC(=O)CCC4=C3[C@@](Cl)(c3cc(Cl)c(N(C)C)c(Cl)c3)C[C@@]21C`, in series [1], the microsomal CLint was 76 µL/min/mg. For the same compound, on Progesterone receptor, 771 nM corresponded to half-maximal inhibition (IC50).
One may read the Ki as the dissociation constant of the complex between target and ligand, obtained from inhibition or displacement. As for `CCCCN(CC)c1nc(C)nc2c1c(C)c(CO)n2-c1c(C)cc(C)cc1C`, the Ki in series [2] came to 6 nM.
Still for that read-out and setting: with `CCCCN(CC)c1nc(C)nc2c1c(C)c(C=O)n2-c1c(C)cc(C)cc1C` the figure was 52 nM.
On to `CCCCN(CC)c1nc(C)nc2c1c(C)c(COC)n2-c1c(C)cc(C)cc1C`, for which the Ki in series [2] came out at 11 nM.
Turning to `CCCCN(CC)c1nc(C)nc2c1c(C)c(C)n2-c1c(C)cc(C)cc1C` [ANTALARMIN], in series [2], the Ki was found to be 32 nM.
As to `CC#C[C@]1(O)CC[C@H]2[C@@H]3CCC4=CC(=O)CCC4=C3[C@@H](c3ccc(N(C)C)cc3)C[C@@]21C` [MIFEPRISTONE], the microsomal CLint in series [1] is 92.5 µL/min/mg.
